In ChEMBL document CHEMBL1142221, “Nootropic alpha7 nicotinic receptor allosteric modulator derived from GABAA receptor modulators” (Proc Natl Acad Sci U S A, 2007):
Active and inactive are the calls of the source. No cut-off for these calls is given here.

Assays:
[1] = target: T1, Neuronal acetylcholine receptor subunit alpha-7 (Homo sapiens, UniProt P36544); test: Activation of human alpha-7 nAChR expressed in Xenopus oocytes assessed as modulation of nicotine-induced current by measuring ratio of I/Imax current by two-electrode voltage-clamp method; assay type: cell-based; settings: Oocyte
In short: (§1)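 Oocytes injected with 0.005–50 ng mRNA per subunit (α4β2 and α3β4 at 1:1; α1β1γδ at 1:1:1:1; α7 and 5-HT3A single). Two-electrode voltage clamp at −70 mV, 3–14 days post-injection. Ca²⁺-free Ringer's with BaCl₂ replacing Ca²⁺ (pH 7.4) to limit Ca²⁺-activated Cl⁻ currents. Rapid linear-array application. Current expressed as I/I_max; concentration–effect data fit to a four-parameter logistic. For α7, agonist was fixed at EC₅.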

[2] = target: T2, 5-hydroxytryptamine receptor 3A (Homo sapiens) (UniProt P46098); test: Activity at human 5HT3A receptor expressed in Xenopus oocytes assessed as stimulation of […] current at 10 uM by two-electrode voltage-clamp method; assay type: cell-based; settings: Oocyte; in short: as §1
T2 sequence (whole entry): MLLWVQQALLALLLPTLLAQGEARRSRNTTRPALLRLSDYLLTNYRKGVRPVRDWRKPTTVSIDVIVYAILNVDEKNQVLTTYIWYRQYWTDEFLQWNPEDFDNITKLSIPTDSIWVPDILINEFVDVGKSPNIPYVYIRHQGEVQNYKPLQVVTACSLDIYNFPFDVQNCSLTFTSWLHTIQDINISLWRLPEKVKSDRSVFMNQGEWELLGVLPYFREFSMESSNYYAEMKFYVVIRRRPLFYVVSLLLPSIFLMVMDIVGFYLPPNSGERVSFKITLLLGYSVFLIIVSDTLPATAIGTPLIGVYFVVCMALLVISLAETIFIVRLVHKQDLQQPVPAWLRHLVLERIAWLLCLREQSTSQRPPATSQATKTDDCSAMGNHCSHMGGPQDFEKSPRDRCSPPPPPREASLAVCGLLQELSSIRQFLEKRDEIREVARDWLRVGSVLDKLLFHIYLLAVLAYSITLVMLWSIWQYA

[3] = target: T3, Neuronal acetylcholine receptor; alpha4/beta2 (Homo sapiens) (UniProt P17787+P43681); test: Activation of human nAChR alpha-4-beta-2 expressed in Xenopus oocytes assessed as modulation of nicotine-induced current by measuring ratio of I/Imax current by two-electrode voltage-clamp method; assay type: cell-based; settings: Oocyte; in short: as §1
[4] = target: T3, Neuronal acetylcholine receptor; alpha4/beta2 (Homo sapiens); test: Activity at human nAChR alpha4beta2 expressing Xenopus oocytes assessed as stimulation of nicotine-induced current at 10 uM by two-electrode voltage-clamp method; assay type: cell-based; settings: Oocyte; in short: as §1
[5] = target: GABA-A receptor; alpha-2/beta-3/gamma-2 (Homo sapiens) (UniProt P18507+P28472+P47869); test: Activation of human GABAA alpha-2-beta-3-gamma-2L receptor expressed in Xenopus oocytes assessed as modulation of GABA-induced current by measuring ratio of I/Imax current by two-electrode voltage-clamp method; settings: Oocyte
[6] = target: T4, GABA-A receptor; alpha-2/beta-3/gamma-2 (Homo sapiens, UniProt P18507+P28472+P47869); test: Activation of human GABAA alpha-2-beta-3-gamma-2L receptor expressed in Xenopus oocytes assessed as modulation of GABA-induced current by two-electrode voltage-clamp method
T4 sequence (P18507 whole entry): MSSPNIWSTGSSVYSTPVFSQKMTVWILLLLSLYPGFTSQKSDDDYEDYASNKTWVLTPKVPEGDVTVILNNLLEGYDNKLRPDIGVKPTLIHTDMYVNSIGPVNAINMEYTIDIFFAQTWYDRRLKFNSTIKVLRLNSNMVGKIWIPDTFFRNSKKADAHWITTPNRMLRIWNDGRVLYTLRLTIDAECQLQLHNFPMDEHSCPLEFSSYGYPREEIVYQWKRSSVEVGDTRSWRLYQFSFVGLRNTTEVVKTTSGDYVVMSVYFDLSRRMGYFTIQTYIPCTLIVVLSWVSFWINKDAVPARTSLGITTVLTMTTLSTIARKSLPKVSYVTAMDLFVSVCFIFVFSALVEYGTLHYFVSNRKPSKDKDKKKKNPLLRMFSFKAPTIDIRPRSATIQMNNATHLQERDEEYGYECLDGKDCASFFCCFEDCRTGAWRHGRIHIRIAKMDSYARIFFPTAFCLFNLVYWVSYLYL
T4 sequence (P28472 whole entry): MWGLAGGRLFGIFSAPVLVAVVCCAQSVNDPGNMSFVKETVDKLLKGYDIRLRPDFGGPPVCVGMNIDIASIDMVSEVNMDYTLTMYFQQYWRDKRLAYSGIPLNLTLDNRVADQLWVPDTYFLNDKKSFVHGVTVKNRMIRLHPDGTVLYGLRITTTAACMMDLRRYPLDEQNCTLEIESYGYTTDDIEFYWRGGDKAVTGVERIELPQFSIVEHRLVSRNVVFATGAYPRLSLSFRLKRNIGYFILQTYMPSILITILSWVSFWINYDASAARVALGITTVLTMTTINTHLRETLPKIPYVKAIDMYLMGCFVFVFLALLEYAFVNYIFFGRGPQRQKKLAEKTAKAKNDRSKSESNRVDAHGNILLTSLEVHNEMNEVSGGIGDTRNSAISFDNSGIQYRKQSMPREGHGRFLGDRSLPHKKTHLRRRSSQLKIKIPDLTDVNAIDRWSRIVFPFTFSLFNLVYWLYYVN
T4 sequence (P47869 whole entry): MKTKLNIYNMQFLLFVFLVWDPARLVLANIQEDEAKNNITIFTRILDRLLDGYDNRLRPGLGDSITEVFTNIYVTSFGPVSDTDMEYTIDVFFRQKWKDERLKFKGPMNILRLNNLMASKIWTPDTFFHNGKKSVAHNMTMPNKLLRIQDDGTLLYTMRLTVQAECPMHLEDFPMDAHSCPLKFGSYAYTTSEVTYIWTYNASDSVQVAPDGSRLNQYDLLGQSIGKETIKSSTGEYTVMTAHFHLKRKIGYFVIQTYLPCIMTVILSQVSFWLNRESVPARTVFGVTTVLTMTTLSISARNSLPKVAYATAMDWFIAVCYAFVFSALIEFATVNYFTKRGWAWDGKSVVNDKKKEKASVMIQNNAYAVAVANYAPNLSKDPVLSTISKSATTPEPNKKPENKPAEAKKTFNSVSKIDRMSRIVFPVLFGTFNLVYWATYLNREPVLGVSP

[7] = target: T1, Neuronal acetylcholine receptor subunit alpha-7; test: Activation of human alpha-7 nAChR expressed in Xenopus oocytes assessed as modulation of nicotine-induced current by two-electrode voltage-clamp method; assay type: cell-based, Oocyte; in short: as §1

T1 sequence (P36544 whole entry): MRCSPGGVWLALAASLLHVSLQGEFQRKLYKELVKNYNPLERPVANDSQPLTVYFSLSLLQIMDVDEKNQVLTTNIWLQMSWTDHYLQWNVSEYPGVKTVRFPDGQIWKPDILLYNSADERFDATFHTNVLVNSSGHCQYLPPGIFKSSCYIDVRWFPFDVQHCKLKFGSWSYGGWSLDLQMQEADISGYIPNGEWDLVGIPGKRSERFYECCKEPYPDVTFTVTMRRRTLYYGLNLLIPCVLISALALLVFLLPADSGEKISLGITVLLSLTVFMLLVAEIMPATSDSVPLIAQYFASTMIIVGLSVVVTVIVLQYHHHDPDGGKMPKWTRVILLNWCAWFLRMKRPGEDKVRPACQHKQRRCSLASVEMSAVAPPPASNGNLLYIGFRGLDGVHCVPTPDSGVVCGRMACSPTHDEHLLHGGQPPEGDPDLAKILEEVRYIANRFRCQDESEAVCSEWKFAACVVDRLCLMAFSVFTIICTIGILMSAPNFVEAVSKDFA

## CCOC(=O)/C(=C\Nc1ccc(OCC)cc1)C(=O)c1ccccc1Cl
[1]
  Ratio: 0.86
[2]
  Activity: inactive
[3]
  Activity: inactive
[4]
  Activity: inactive
[5]
  Ratio: 0.93
[6]
  EC50: 200 nM
[7]
  EC50: 1800 nM
